Measurements taken from ChEMBL document CHEMBL4706662, “Design and Evaluation of Peptide Dual-Agonists of GLP-1 and NPY2 Receptors for Glucoregulation and Weight Loss with Mitigated Nausea and Emesis” (J Med Chem, 2021).
Active and inactive are the calls of the source. No cut-off for these calls is given here. Square brackets hold non-standard residues; d marks the D form. Peptide text beside a SMILES is read from it. ξ: configuration not given here. ξF = NC(Cc1ccccc1)C(=O)O

How the values were obtained:
[1] = target: T1, Glucagon-like peptide 1 receptor (Homo sapiens, UniProt P43220); experiment: Agonist activity at human GLP-1R expressed in HEK293 cells assessed as stimulation of cAMP accumulation in presence of GLP-1R antagonist exendin9-39 by FRET assay; type: functional, cell-based
T1 sequence (P43220 whole entry): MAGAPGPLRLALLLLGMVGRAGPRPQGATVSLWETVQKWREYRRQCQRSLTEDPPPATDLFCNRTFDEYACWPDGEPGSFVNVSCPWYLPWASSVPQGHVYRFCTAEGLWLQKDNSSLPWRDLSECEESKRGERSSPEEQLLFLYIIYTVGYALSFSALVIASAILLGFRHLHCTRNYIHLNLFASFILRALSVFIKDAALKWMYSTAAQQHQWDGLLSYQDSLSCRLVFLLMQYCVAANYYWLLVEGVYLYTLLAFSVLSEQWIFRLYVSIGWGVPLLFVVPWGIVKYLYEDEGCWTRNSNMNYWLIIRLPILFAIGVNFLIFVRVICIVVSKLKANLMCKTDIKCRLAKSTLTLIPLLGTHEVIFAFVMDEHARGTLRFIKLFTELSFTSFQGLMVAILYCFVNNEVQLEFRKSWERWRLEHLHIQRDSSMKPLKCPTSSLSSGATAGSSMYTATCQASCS
Procedure, shortened: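 HEK293 cells stably expressing human GLP-1R, transduced with H188 cAMP FRET reporter (16 h, MOI 25), read in SES (pH 7.4, 11 mM glucose, 0.1% BSA). Antagonist Ex(9–39) added 20 min before agonist. Excitation 435 nm; 485/535 emission ratio baseline-normalized, read in real time. Triplicate independent runs; EC50 by nonlinear regression of peak FRET values.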

[2] = target: T2, Neuropeptide Y receptor type 2 (Homo sapiens, UniProt P49146); experiment: Agonist activity at human NPY2R expressed in HEK293 cells assessed as inhibition of adenosine-induced stimulation of cAMP accumulation by FRET assay; type: functional, cell-based
T2 sequence (P49146 whole entry): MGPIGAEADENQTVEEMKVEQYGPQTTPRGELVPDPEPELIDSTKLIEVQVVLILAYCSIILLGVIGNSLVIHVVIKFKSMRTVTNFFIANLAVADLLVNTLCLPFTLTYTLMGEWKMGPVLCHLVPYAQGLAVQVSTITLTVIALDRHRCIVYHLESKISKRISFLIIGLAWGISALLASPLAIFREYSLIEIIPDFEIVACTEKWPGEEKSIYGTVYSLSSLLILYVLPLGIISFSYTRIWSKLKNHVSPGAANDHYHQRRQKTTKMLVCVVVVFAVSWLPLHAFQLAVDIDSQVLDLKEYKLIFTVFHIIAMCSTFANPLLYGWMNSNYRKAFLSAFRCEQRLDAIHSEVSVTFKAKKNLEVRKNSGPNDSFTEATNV

Rattus norvegicus [3] = experiment: Suppression of food intake in Sprague-Dawley rat model of DIO at 10 nmol/kg dosed daily for 5 days; type: functional, organism-based; settings: time 5.0 day
[4] = Intrinsic clearance in Sprague-Dawley rat liver microsomes at 30 uM in presence of NADPH by HPLC analysis; type: ADME, Microsome
Suncus murinus [5] = experiment: Improvement in glucose clearance in musk shrew assessed as increase in plasma glucose clearing rate at 10 nmol/kg, ip measured 20 to 60 mins following glucose administration by IPGTT method; type: functional, organism-based; settings: time 20-60 min
Procedure, shortened: (§1)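 Male musk shrews (~8 months, 60–65 g, n = 9), within-subject counterbalanced. Baseline tail glucose by glucometer, then IP drug or saline (1 mL/100 g); 30 min later IP glucose 2 g/kg, glucose read at 20, 40, 60 and 120 min.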

[6] = target: T1, Glucagon-like peptide 1 receptor; experiment: Displacement of GLP-1-red from human GLP-1R expressed in CHO-K1 cells by fluorescent competitive binding assay; type: cell-based
Pancreatic islet [7] = experiment: Stimulation of glucose stimulated insulin secretion in rat pancreatic islets at 50 nM in presence of 3 mM glucose incubated for 60 mins; type: functional, tissue-based
Rattus norvegicus [8] = experiment: Suppression of body weight in Sprague-Dawley rat model of DIO at 10 nmol/kg dosed daily for 5 days; type: functional; settings: time 5 day
Glucagon receptor = Glucagon receptor (Rattus norvegicus, UniProt P30082); experiment: Agonist activity at rat glucagon receptor expressed in HEK293 cells assessed as stimulation of cAMP accumulation by FRET assay; type: functional, cell-based
Chain of Glucagon receptor (P30082 whole entry): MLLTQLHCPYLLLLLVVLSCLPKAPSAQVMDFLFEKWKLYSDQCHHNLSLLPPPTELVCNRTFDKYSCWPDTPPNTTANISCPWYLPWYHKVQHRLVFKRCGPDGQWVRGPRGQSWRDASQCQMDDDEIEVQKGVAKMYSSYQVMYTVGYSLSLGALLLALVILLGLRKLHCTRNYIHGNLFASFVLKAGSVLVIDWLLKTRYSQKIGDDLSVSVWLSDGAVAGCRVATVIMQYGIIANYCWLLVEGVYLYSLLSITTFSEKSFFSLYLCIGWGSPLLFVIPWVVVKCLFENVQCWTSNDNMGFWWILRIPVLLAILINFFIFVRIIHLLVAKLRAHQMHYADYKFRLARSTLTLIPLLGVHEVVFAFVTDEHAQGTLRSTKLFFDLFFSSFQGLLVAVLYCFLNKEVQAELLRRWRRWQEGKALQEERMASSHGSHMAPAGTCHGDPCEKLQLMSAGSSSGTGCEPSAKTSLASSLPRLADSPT

[9] = target: T3, Neuropeptide Y receptor type 1 (Homo sapiens, UniProt P25929); experiment: Agonist activity at human NPY1R expressed in HEK293 cells assessed as inhibition of adenosine-induced stimulation of cAMP accumulation by FRET assay; type: functional, cell-based
T3 sequence (P25929 whole entry): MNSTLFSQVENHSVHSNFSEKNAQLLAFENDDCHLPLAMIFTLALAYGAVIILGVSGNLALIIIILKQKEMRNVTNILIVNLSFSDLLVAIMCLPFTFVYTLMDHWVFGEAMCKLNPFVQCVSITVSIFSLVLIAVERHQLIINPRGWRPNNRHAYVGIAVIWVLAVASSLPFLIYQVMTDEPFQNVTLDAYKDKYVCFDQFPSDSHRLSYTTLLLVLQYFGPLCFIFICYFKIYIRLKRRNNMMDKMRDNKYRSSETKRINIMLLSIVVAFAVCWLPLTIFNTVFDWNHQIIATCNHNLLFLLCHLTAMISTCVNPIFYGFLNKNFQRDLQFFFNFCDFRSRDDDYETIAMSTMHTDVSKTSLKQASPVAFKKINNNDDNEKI

[10] = target: T1, Glucagon-like peptide 1 receptor; experiment: Agonist activity at human GLP-1R expressed in HEK293 cells assessed as stimulation of cAMP accumulation by FRET assay; type: functional, cell-based
[11] = target: T4, Neuropeptide Y receptor type 2 (Homo sapiens) (UniProt P49146); experiment: Agonist activity at human NPY2R expressed in HEK293 cells assessed as inhibition of adenosine-induced stimulation of cAMP accumulation in presence of NPY2-R antagonist […] by FRET assay; type: functional, cell-based
T4 sequence (whole entry): T2 sequence (P49146 whole entry)

[12] = Toxicity in lean Sprague-Dawley rat assessed as induction at 0.3 to 60 nmol/kg dosed daily for 2 days by kaolin consumption assay; settings: in vivo, 48 h
[13] = target: T5, Glucagon-like peptide 1 receptor (Rattus norvegicus, UniProt P32301); experiment: Agonist activity at rat GLP-1R expressed in HEK293 cells assessed as stimulation of cAMP accumulation by FRET assay; type: functional, cell-based
T5 sequence (P32301 whole entry): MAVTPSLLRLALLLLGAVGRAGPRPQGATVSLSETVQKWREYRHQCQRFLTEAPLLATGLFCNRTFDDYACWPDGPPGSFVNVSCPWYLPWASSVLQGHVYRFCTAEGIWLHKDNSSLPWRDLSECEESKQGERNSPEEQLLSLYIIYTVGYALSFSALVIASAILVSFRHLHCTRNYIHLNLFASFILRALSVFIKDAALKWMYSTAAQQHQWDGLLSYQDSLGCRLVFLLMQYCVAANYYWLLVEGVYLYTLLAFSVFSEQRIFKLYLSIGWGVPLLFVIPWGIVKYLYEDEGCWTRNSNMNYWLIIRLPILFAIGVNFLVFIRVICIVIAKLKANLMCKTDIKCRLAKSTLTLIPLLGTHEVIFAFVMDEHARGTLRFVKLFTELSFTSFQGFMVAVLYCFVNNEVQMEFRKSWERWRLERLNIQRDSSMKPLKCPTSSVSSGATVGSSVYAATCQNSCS

Rattus norvegicus [14] = experiment: Suppression of fasting blood glucose in Sprague-Dawley rat model of DIO at 10 nmol/kg dosed daily for 5 days; type: functional, organism-based; settings: time 5.0 day
Rattus norvegicus [15] = experiment: Suppression of cumulative food intake in lean Sprague-Dawley rat at 0.3 to 60 nmol/kg dosed daily for 2 days; type: functional, organism-based; settings: dose 0.3-60 nmol/kg, time 2.0 day
Suncus murinus [16] = experiment: Improvement in glucose clearance in musk shrew at 10 nmol/kg, ip measured 20 to 60 mins following glucose administration by IPGTT method; type: functional, organism-based; settings: time 20-60 min; procedure, shortened: as §1
Rattus norvegicus [17] = experiment: Suppression of blood glucose level in prediabetic Sprague-Dawley rat model of DIO assessed as reduction in post-dextrose bolus blood glucose at 10 nmol/kg dosed daily for 5 days by IPGTT method; type: functional, organism-based; settings: time 5.0 day
[18] = Toxicity in musk shrew assessed as induction of emesis at 10 to 60 nmol/kg, ip measured after 120 mins; type: organism-based; settings: suncus murinus, in vivo, 2 h, dose 10-60 nmol/kg
Rattus norvegicus [19] = experiment: Effect on glucose clearance in Sprague-Dawley rat model of DIO at 10 nmol/kg dosed daily for 5 days; type: functional, organism-based; settings: time 5.0 day
Pancreatic islet [20] = experiment: Stimulation of glucose stimulated insulin secretion in rat pancreatic islets at 50 nM in presence of 10 mM glucose incubated for 60 mins; type: functional, tissue-based
Rattus norvegicus [21] = experiment: Suppression of cumulative food intake in lean Sprague-Dawley rat at 10 to 20 nmol/kg dosed daily for 2 days relative to control; type: functional; settings: dose 10-20 nmol/kg, time 2 day
[22] = Half life in Sprague-Dawley rat liver microsomes at 30 uM in presence of NADPH by HPLC analysis; type: ADME, Microsome

**Q.** What does the source list for “H-H[dS]QGTFTSDLSKYLEEEAVREFIAWLKNGGPSRHYLNLVTRQRY-NH2”?
**A.** Activity [1]: inactive; IC50 [2]: 10 nM; Activity (Rattus norvegicus [3]): Active; microsomal CLint at 30 µM [4]: 32.5 µL/min/mg; Activity (Suncus murinus [5]): Active; IC50 [6]: 113 nM; Activity (Pancreatic islet [7]): inactive; Activity (Rattus norvegicus [8]): 5%; EC50 (Glucagon receptor): > 3000 nM; IC50 [9]: 27 nM; EC50 [10]: 0.33 nM; Activity [11]: inactive; Activity [12]: Non-Toxic; EC50 [13]: 0.48 nM; Activity (Rattus norvegicus [14]): Active; Activity (Rattus norvegicus [15]): Dose-dependent effect; Activity (Suncus murinus [16]): Active; Activity (Rattus norvegicus [17]): Active; Activity [18]: Non-Toxic; Activity (Rattus norvegicus [19]): Active; Activity (Pancreatic islet [20]): Active; Activity (Rattus norvegicus [21]): 71.4%; half-life at 30 µM [22]: 2.27 h

**Q.** For “H-HSQGTFTSDLSKQMEEEAVRLFIEWLKNRYYASLRRHYLNLVTRQRY-NH2”, which IC50 [6] is on record?
**A.** > 1000 nM

**Q.** What about the EC50 (Glucagon receptor) of the same molecule?
**A.** > 3000 nM

**Q.** And the IC50 [9]?
**A.** 82 nM

**Q.** Which results are given for `CC[C@H](C)[C@H](NC(=O)C(Cc1ccccc1)NC(=O)[C@H](CC(C)C)NC(=O)[C@H](CCCNC(=N)N)NC(=O)[C@@H](NC(=O)[C@H](C)NC(=O)[C@H](CCC(=O)O)NC(=O)[C@H](CCC(=O)O)NC(=O)[C@H](CCC(=O)O)NC(=O)[C@H](CCSC)NC(=O)[C@H](CCC(N)=O)NC(=O)[C@H](CCCCN)NC(=O)[C@H](CO)NC(=O)[C@H](CC(C)C)NC(=O)[C@H](CC(=O)O)NC(=O)[C@H](CO)NC(=O)[C@@H](NC(=O)[C@H](Cc1ccccc1)NC(=O)[C@@H](NC(=O)CNC(=O)[C@H](CCC(N)=O)NC(=O)[C@H](CO)NC(=O)[C@@H](N)Cc1cnc[nH]1)[C@@H](C)O)[C@@H](C)O)C(C)C)C(=O)N[C@@H](CCC(=O)O)C(=O)N[C@@H](Cc1c[nH]c2ccccc12)C(=O)N[C@@H](CC(C)C)C(=O)N[C@@H](CCCCN)C(=O)N[C@@H](CC(N)=O)C(=O)N[C@@H](CCCNC(=N)N)C(=O)N[C@@H](Cc1cnc[nH]1)C(=O)N[C@@H](Cc1ccc(O)cc1)C(=O)N[C@@H](CC(C)C)C(=O)N[C@@H](CC(N)=O)C(=O)N[C@@H](CC(C)C)C(=O)N[C@H](C(=O)N[C@H](C(=O)N[C@@H](CCCNC(=N)N)C(=O)N[C@@H](CCC(N)=O)C(=O)N[C@@H](CCCNC(=N)N)C(=O)N[C@@H](Cc1ccc(O)cc1)C(=O)O)[C@@H](C)O)C(C)C` (some centres undefined) (H-HSQGTFTSDLSKQMEEEAVRL[ξF]IEWLKNRHYLNLVTRQRY-OH)?
**A.** IC50 [2]: 61 nM; IC50 [6]: 321 nM; EC50 (Glucagon receptor): > 3000 nM; EC50 [10]: 0.533 nM

**Q.** What does the source list for “H-HSQGTFTSDLSKQMEEWAVRLFIEWLKNGGPSRYYASLRRHYLNLVTRQRY-NH2”?
**A.** IC50 [2]: 25 nM; IC50 [6]: > 1000 nM; EC50 (Glucagon receptor): > 3000 nM; EC50 [10]: 2.3 nM

**Q.** For `CC[C@H](C)[C@H](NC(=O)C(Cc1ccccc1)NC(=O)[C@H](CC(C)C)NC(=O)[C@H](CCCNC(=N)N)NC(=O)[C@@H](NC(=O)[C@H](C)NC(=O)[C@H](CCC(=O)O)NC(=O)[C@H](CCC(=O)O)NC(=O)[C@H](CCC(=O)O)NC(=O)[C@H](CCSC)NC(=O)[C@H](CCC(N)=O)NC(=O)[C@H](CCCCN)NC(=O)[C@H](CO)NC(=O)[C@H](CC(C)C)NC(=O)[C@H](CC(=O)O)NC(=O)[C@H](CO)NC(=O)[C@@H](NC(=O)[C@H](Cc1ccccc1)NC(=O)[C@@H](NC(=O)CNC(=O)[C@H](CCC(N)=O)NC(=O)[C@H](CO)NC(=O)[C@@H](N)Cc1cnc[nH]1)[C@@H](C)O)[C@@H](C)O)C(C)C)C(=O)N[C@@H](CCC(=O)O)C(=O)N[C@@H](Cc1c[nH]c2ccccc12)C(=O)N[C@@H](CC(C)C)C(=O)N[C@@H](CCCCN)C(=O)N[C@@H](CC(N)=O)C(=O)NCC(=O)NCC(=O)N1CCC[C@@H]1C(=O)N[C@@H](CO)C(=O)N[C@@H](CCCNC(=N)N)C(=O)N[C@@H](Cc1cnc[nH]1)C(=O)N[C@@H](Cc1ccc(O)cc1)C(=O)N[C@@H](CC(C)C)C(=O)N[C@@H](CC(N)=O)C(=O)N[C@@H](CC(C)C)C(=O)N[C@H](C(=O)N[C@H](C(=O)N[C@@H](CCCNC(=N)N)C(=O)N[C@@H](CCC(N)=O)C(=O)N[C@@H](CCCNC(=N)N)C(=O)N[C@@H](Cc1ccc(O)cc1)C(=O)O)[C@@H](C)O)C(C)C` (some centres undefined), which IC50 ([2]; hek293) is on record?
**A.** 32 nM

**Q.** What about the IC50 ([6]; cho-k1) of the same molecule?
**A.** 27.5 nM

**Q.** And the EC50 (Glucagon receptor; hek293)?
**A.** 30 nM

**Q.** What about the EC50 ([10]; hek293) of the same molecule?
**A.** 0.24 nM

**Q.** And the EC50 ([13]; hek293)?
**A.** 0.12 nM
